Laboratory results: ChEMBL document CHEMBL4052623, “Synthesis and antiproteasomal activity of novel O-benzyl salicylamide-based inhibitors built from leucine and phenylalanine” (Eur J Med Chem, 2017)
The source made the active and inactive calls. The rule behind the calls is not given here.

How the values were obtained:
[1] = target: T1, Proteasome Macropain subunit MB1 (Homo sapiens) (UniProt P28074); assay: Inhibition of chymotrypsin like activity of 26S proteasome beta 5 subunit in human U266 cells assessed as residual activity using N-Suc-LLVY-AMC as substrate at 10 uM preincubated for 1 hr followed by substrate addition and measured after 4 hrs by fluorescence assay relative to control; assay type: cell-based
T1 sequence (whole entry): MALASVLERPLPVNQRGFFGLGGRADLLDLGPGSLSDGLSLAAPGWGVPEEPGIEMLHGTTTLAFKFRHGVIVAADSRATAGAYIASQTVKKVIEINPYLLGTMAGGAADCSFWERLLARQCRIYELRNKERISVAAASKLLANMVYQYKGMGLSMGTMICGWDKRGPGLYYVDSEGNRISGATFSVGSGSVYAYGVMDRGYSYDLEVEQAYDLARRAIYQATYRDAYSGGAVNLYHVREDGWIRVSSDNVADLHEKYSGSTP

K562 = assay: Antiproliferative activity against human K562 cells after 72 hrs by calcein AM staining based fluorescence assay; assay type: functional; details: K562, 72 h
Procedure, shortened: (§1)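 Cells treated with three-fold compound dilutions in triplicate for 72 h. Calcein AM added afterwards and live-cell fluorescence read at 485/538 nm (ex/em). GI50, the concentration lethal to 50% of tumour cells, calculated from dose-response curves.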

CCRF-CEM = assay: Antiproliferative activity against human CEM cells after 72 hrs by calcein AM staining based fluorescence assay; assay type: functional; procedure, shortened: as §1
U-266 [2] = assay: Antiproliferative activity against human U266 cells after 72 hrs by calcein AM staining based fluorescence assay; assay type: functional; details: U-266, 72 h; procedure, shortened: as §1
[3] = target: T2, Proteasome Macropain subunit MB1 (Homo sapiens, UniProt P28074); assay: Inhibition of chymotrypsin-like activity of 26S proteasome beta 5 subunit in human U266 cells using Suc-LLVY-aminoluciferin as substrate after 1 hr by Proteosome-Glo luminescence assay; assay type: cell-based
T2 sequence (P28074 whole entry): T1 sequence (whole entry)
Procedure, shortened: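 U266 multiple myeloma cells plated at 20,000 cells/well and exposed to varying compound concentrations for 1 h at 37 °C, in duplicate. 26S proteasome activity measured immediately as luciferase-coupled hydrolysis of the β5 substrate Suc-LLVY-aminoluciferin (Proteasome-Glo), read by luminescence. Activity normalised to untreated cells; IC50 derived from dose-response curves.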

[4] = target: Proteasome Macropain subunit (Homo sapiens) (UniProt P49721); assay: Inhibition of trypsin like activity of 26S proteasome beta 2 subunit in human U266 cells assessed as residual activity using […] as substrate at 10 uM preincubated for 1 hr followed by substrate addition and measured after 4 hrs by fluorescence assay relative to control; assay type: cell-based
Homo sapiens [5] = organism: Homo sapiens; assay: Inhibition of proteasome in human U2OS cells stably expressing GFP fused to short degron assessed as increase in GFP accumulation pre-incubated for 1 hr and measured after 9 hrs by live-cell imaging microscopy; assay type: cell-based
[6] = target: T3, Proteasome component C5 (Homo sapiens) (UniProt P20618); assay: Inhibition of caspase like activity of 26S proteasome beta 1 subunit in human U266 cells assessed as residual activity using […] as substrate at 10 uM preincubated for 1 hr followed by substrate addition and measured after 4 hrs by fluorescence assay relative to control; assay type: cell-based
T3 sequence (whole entry): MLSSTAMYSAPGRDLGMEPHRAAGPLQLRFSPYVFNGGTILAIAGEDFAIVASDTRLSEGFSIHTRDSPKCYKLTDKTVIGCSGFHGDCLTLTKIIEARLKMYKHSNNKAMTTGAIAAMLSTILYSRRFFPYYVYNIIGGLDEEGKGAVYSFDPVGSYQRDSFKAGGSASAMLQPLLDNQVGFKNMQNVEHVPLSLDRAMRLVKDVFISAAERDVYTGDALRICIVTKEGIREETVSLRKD

Homo sapiens [7] = organism: Homo sapiens; assay: Inhibition of proteasome in human U266 cells assessed as increase in accumulation of polyubiquitinated proteins by Western blot analysis; assay type: cell-based; details: TDE = time-dependent effect
Procedure, shortened: (§2)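 Treated U266 cells harvested in Laemmli sample buffer. Proteins separated by SDS-PAGE and electroblotted to nitrocellulose. Membranes blocked, probed overnight with specific primary antibodies, then detected with peroxidase-conjugated secondary antibodies.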

Homo sapiens [8] = organism: Homo sapiens; assay: Inhibition of proteasome in human U2OS cells stably expressing GFP fused to short degron assessed as increase in GFP accumulation at 200 nM […] by live-cell imaging microscopy; assay type: cell-based
U2OS [9] = assay: Cytotoxicity against human U2OS cells at 6.25 uM after 16 hrs by live-cell imaging microscopic analysis; assay type: cell-based
Procedure, shortened: (§3)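 U2OS degron-GFP cells plated at 10,000 cells/well and treated with a range of compound concentrations. Proliferation followed by live-cell time-lapse imaging as percent confluence (occupied image area) over time, up to 72 h.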

U2OS [10] = assay: Antiproliferative activity against human U2OS cells up to 1 uM after 24 hrs by live-cell imaging microscopic analysis; assay type: functional, cell-based; procedure, shortened: as §3
U2OS [11] = assay: Antiproliferative activity against human U2OS cells up to 1 uM after 48 hrs by live-cell imaging microscopic analysis; assay type: functional, cell-based; procedure, shortened: as §3
U2OS [12] = assay: Antiproliferative activity against human U2OS cells at 200 nM after 72 hrs by live-cell imaging microscopic analysis; assay type: functional, cell-based; procedure, shortened: as §3
Homo sapiens [13] = organism: Homo sapiens; assay: Inhibition of proteasome in human U266 cells assessed as increase in accumulation of polyubiquitinated proteins at 250 nM by Western blot analysis; assay type: cell-based; details: TDE = time-dependent effect; procedure, shortened: as §2
Homo sapiens [14] = organism: Homo sapiens; assay: Inhibition of proteasome in human U266 cells assessed as increase in p27KIP level up to 24 hrs by Western blot method; assay type: cell-based; procedure, shortened: as §2
U-266 [15] = assay: Induction of apoptosis in human U266 cells assessed as increase in caspase-3/7 activity using Ac-DEVD-AMC as substrate at 250 nM by fluorescence assay; assay type: functional, cell-based; details: TDE = time-dependent effect
Procedure, shortened: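 Homogenates clarified at 10,000 × g for 30 min at 4 °C and protein-equalised. Lysates incubated with 100 µM Ac-DEVD-AMC in pH 7.3 PIPES/EGTA/MgCl2/DTT buffer. Fluorescence read at 355/460 nm and normalised to untreated control.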

U-266 [16] = assay: Induction of apoptosis in human U266 cells assessed as PARP1 cleavage at 250 nM after 16 to 24 hrs by Western blot method; assay type: functional, cell-based; procedure, shortened: as §2
U-266 [17] = assay: Induction of apoptosis in human U266 cells assessed as caspase-7 cleavage at 250 nM after 16 to 24 hrs by Western blot method; assay type: functional, cell-based; procedure, shortened: as §2
U-266 [18] = assay: Induction of apoptosis in human U266 cells assessed as downregulation of Mcl-1 level at 250 nM after 16 to 24 hrs by Western blot method; assay type: functional, cell-based; procedure, shortened: as §2
U-266 [19] = assay: Effect on beta-actin protein levels in human U266 cells at 250 nM after 2 to 24 hrs by Western blot analysis; assay type: ADME, cell-based; details: u-266, 0.25 µM; procedure, shortened: as §2
U-266 [20] = assay: Effect on alpha-tubulin protein levels in human U266 cells at 250 nM after 2 to 24 hrs by Western blot analysis; assay type: ADME, cell-based; details: u-266, 0.25 µM; procedure, shortened: as §2

Sequence of Proteasome Macropain subunit (Homo sapiens) (P49721 whole entry, the tested form may be a part): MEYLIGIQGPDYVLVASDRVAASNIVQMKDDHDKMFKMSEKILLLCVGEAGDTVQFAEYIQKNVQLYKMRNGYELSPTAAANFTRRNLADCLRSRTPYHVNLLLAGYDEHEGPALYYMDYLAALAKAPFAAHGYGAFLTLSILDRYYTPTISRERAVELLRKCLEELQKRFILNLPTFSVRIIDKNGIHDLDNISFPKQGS

Row | Structure (SMILES) | Activity [1] [%] | GI50 (K562) [nM] | GI50 (CCRF-CEM) [nM] | GI50 (U-266 [2]) [nM] | IC50 [3] [nM] | Activity [4] [%] | inhibition (Homo sapiens [5]) | Activity [6] [%] | further results
1 | CC(C)C[C@H](NC(=O)c1cc(Cl)ccc1OCc1ccccc1)C(=O)N[C@@H](Cc1ccccc1)C(=O)N[C@H](C=O)Cc1ccccc1 | 25.8 | 1450 | 440 | 400 | 110 | 47.2 | Dose-dependent effect | > 100 | 
2 | CC(C)C[C@H](NC(=O)c1cc(Cl)ccc1O)C(=O)N[C@@H](Cc1ccccc1)C(=O)N[C@H](C=O)Cc1ccccc1 | 71.7 | 6900 | 2300 | 2230 | 740 | 84.2 | Dose-dependent effect | 73.5 | 
3 | CC(C)C[C@@H](C=O)NC(=O)[C@H](Cc1ccccc1)NC(=O)[C@H](CC(C)C)NC(=O)c1cc(Cl)ccc1OCc1ccccc1 | 10.6 | 1040 | 430 | 170 | 67 | 42.5 | Dose-dependent effect | 40.2 | 
4 | CC(C)C[C@H](NC(=O)c1cc(Cl)ccc1OCc1ccccc1)C(=O)N[C@@H](CC(C)C)C(=O)NC(C=O)Cc1ccccc1 (some centres undefined) | 27.9 | 1050 | 790 | 540 | 197 | 48.4 | Dose-dependent effect | 66.2 | 
5 | CC(C)C[C@H](NC(=O)c1cc(Cl)ccc1OCc1ccccc1)C(=O)N[C@@H](Cc1ccccc1)C(=O)NC(C=O)Cc1ccccc1 (some centres undefined) | 29.1 | 1280 | 400 | 460 | 168 | 62.3 | Dose-dependent effect | > 100 | 
6 | CC(C)C[C@@H](C=O)NC(=O)[C@H](Cc1ccccc1)NC(=O)[C@H](CC(C)C)NC(=O)c1cc(Cl)ccc1O | 27.9 | 2100 | 780 | 670 | 237 | 72.6 | Dose-dependent effect | 28.9 | 
7 | CC(C)C[C@H](NC(=O)[C@H](Cc1ccccc1)NC(=O)c1cnccn1)B(O)O [BORTEZOMIB] | 1.5 | 7 | 1 | 1 |  | 86.1 |  | 0 | inhibition (Homo sapiens [7]): Tde
8 | CC(C)CC(C=O)NC(=O)[C@H](Cc1ccccc1)NC(=O)[C@H](CC(C)C)NC(=O)c1cc(Cl)ccc1OCc1ccccc1 (some centres undefined) | 13.4 | 570 | 280 | 150 | 90 | 81.8 | Dose-dependent effect | 74.6 | inhibition (Homo sapiens [8]): Active; Activity (U2OS [9]): Toxic; Activity (U2OS [10]): inactive; Activity (U2OS [11]): Active; Activity (U2OS [12]): inactive; inhibition (Homo sapiens [13]): Tde; inhibition (Homo sapiens [14]): Dose-dependent effect; Activity (U-266 [15]): Tde; Activity (U-266 [16]): Active; Activity (U-266 [17]): Active; Activity (U-266 [18]): Active; Activity (U-266 [19]): Non-Toxic; Activity (U-266 [20]): Non-Toxic
9 | CC(C)CC(C=O)NC(=O)[C@H](CC(C)C)NC(=O)[C@H](CC(C)C)NC(=O)c1cc(Cl)ccc1OCc1ccccc1 (some centres undefined) | 10.4 | 610 | 490 | 290 | 99 | 64.2 | Dose-dependent effect | 39.2 | 
